A word on the IC50: it is the concentration needed to halve the response being measured. The term inhibition denotes the percentage by which the read-out fell short of the control. In general, Cmax refers to the peak of the concentration-time curve. For orientation: half-life means how long it takes for the measured level to halve. Broadly, the bioavailability is the share of a dose that reaches the circulation, judged against a reference dose that is usually intravenous.

For series [1], the target named is T1, Xanthine dehydrogenase/oxidase (Bos taurus, UniProt P80457). The experiment in a line: Inhibition of bovine milk XOR-mediated uric acid formation after 15 mins by spectrophotometer.
T1 sequence (P80457 whole entry): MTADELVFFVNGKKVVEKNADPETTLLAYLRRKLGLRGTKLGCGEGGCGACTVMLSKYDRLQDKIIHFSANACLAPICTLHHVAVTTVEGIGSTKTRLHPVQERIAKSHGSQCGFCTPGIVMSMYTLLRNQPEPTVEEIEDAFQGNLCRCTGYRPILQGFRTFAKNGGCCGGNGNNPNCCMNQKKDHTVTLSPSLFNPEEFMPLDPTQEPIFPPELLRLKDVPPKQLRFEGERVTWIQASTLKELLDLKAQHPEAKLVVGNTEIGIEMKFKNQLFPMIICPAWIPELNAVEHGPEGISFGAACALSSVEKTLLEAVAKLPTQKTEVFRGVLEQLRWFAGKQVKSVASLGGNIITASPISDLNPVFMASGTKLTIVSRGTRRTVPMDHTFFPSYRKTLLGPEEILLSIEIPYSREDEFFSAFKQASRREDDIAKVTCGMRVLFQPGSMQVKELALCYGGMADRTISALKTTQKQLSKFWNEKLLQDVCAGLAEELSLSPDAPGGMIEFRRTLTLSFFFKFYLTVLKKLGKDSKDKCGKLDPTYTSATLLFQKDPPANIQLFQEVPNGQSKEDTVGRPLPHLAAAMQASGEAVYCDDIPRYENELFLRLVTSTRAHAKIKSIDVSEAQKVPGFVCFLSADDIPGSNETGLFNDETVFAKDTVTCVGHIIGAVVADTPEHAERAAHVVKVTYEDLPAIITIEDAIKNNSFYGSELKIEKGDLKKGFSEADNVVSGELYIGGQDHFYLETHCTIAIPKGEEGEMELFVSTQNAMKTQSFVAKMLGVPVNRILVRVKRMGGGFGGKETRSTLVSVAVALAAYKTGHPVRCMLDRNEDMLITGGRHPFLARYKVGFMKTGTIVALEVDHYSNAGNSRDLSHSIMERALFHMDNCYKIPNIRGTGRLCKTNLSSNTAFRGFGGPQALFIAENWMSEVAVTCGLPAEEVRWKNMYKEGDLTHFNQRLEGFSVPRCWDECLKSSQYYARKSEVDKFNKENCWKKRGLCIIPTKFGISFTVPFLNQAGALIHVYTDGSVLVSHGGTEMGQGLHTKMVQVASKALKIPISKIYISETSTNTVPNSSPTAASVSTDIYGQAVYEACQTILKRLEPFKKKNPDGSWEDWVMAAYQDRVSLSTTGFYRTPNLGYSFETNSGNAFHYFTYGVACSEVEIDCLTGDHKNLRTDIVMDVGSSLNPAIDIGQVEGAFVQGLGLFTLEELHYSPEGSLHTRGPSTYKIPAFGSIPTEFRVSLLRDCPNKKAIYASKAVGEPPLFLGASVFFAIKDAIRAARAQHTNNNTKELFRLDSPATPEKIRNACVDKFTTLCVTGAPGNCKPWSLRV
The test system of series [2] is Rattus norvegicus. The experiment in a line: Reduction of uric acid level in rat serum at 0.3 mg/kg, po after 6 hrs by phosphotungstic acid method. Type of series: functional. The arrangement: scale not given: the % may be the effect or the level left. The essentials:
(§1)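 Rats were dosed orally. Blood was drawn from the orbital sinus 2 or 6 h later, clotted 1 h at room temperature and centrifuged. Serum uric acid was measured by the phosphotungstic acid method. Values are mean ± SD of at least three rats.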

The subject of series [3] is Rattus norvegicus. The experiment in a line: Reduction of uric acid level in rat serum at 3 mg/kg, po after 6 hrs by phosphotungstic acid method. Type of series: functional. The arrangement: scale not given: the % may be the effect or the level left. A digest of the protocol:
as §1

In series [4] the target is CYP3A4 (Homo sapiens, UniProt P08684). The experiment in a line: Inhibition of CYP3A4 in human liver microsomes assessed as inhibition of testosterone hydroxylation at 10 uM by HPLC analysis. Format: ADME, Microsome. Also noted: dose 10 uM. The settings on record: probe testosterone (hydroxylation). (In general: Microsomes from liver hold many membrane-bound enzymes, among them those of drug oxidation.)
CYP3A4, sequence (P08684 whole entry): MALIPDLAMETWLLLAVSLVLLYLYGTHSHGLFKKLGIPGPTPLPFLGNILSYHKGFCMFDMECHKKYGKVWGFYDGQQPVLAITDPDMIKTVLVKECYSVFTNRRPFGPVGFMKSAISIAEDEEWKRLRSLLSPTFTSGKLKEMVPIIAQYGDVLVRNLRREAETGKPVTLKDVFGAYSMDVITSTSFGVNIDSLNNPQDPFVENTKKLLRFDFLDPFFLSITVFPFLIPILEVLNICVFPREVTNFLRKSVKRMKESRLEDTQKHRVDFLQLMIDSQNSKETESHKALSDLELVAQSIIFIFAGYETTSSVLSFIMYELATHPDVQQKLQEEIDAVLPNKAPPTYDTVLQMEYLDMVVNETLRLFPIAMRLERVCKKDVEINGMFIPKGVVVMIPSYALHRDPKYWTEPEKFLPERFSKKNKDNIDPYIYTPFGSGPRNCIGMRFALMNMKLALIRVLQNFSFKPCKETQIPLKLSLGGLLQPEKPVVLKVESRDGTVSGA

Series [5] is described as follows: Cmax in rat at 3 mg/kg, po by LC-MS method. Type of series: ADME, organism-based. The conditions noted are these: in vivo. The arrangement: dose 3 mg/kg, route oral. The essentials:
(§2)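 After oral dosing to rats, jugular vein blood was collected at predetermined times and centrifuged to plasma. Plasma was mixed with acetonitrile containing an internal standard and centrifuged, and the supernatant was analysed by LC–MS.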

The test system of series [6] is Rattus norvegicus. The experiment in a line: Reduction of uric acid level in rat serum at 1 mg/kg, po after 6 hrs by phosphotungstic acid method. The arrangement: scale not given: the % may be the effect or the level left. Format: functional. A digest of the protocol:
as §1

Series [7] has as its system Rattus norvegicus. The experiment in a line: Reduction of uric acid level in rat serum at 0.3 mg/kg, po after 2 hrs by phosphotungstic acid method. Format: functional. The arrangement: scale not given: the % may be the effect or the level left. A digest of the protocol: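 Test compound dosed orally to rats; blood drawn from orbital sinus 2 or 6 h post-dose, clotted 1 h at room temperature, centrifuged. Serum uric acid measured by phosphotungstic acid method. Mean ± SD of at least three rats.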

Series [8] deals with T1, Xanthine dehydrogenase/oxidase. The experiment in a line: Inhibition of bovine milk XOR-mediated uric acid formation at 10 uM after 15 mins by spectrophotometer. The conditions noted are these: cattle, 0.25 h.
A short description of series [9]: Cmax in rat at 1 mg/kg, po by LC-MS method. Format: ADME, organism-based. Also noted: dose 1 mg/kg, route oral. The conditions noted are these: in vivo. The essentials: as §2
Series [10] in a line: Half life in rat at 3 mg/kg, po by LC-MS method. Format: ADME, organism-based. The arrangement: dose 3 mg/kg, route oral. The conditions noted are these: in vivo.
Series [11] in a line: Bioavailability in rat at 3 mg/kg. Type of series: ADME, organism-based. The settings on record: in vivo.

Regarding `CC(C)COc1ccc(-c2n[nH]c(-c3ccncc3)n2)cn1`, the midpoint of inhibition in [1], the IC50, lay at 24 nM. In addition, the Activity in series [2] and in [3] was 13.4% throughout.

In turn, `Cc1cc(-c2n[nH]c(-c3ccnc(C#N)c3)n2)ccn1` returned an IC50 in series [1] of 59 nM. Besides, the Activity in series [2] was found to be 41.1%. Besides, in series [4], the inhibition at 10 µM turned out to be 4.7%. The compound further showed a Cmax in [5] of 3970 ng/mL.

As for `Clc1cc(-c2n[nH]c(-c3ccncc3)n2)ccn1`, it took 7.9 nM to reach half-maximal inhibition in [1] (IC50). In addition, the inhibition at 10 µM in series [4] is 54.1%. In [5], this compound gave a Cmax of 4360 ng/mL. In addition, the Activity in [6] (dose 1 mg/kg) is listed as 26.5%.

As to `CC(C)CSc1cc(-c2nc(-c3ccnc(C#N)c3)n[nH]2)ccn1`, the Activity in [2] is -1.4%.

`Cc1cc(-c2n[nH]c(-c3ccnc(C)c3)n2)ccn1` displayed an IC50 in series [1] of 310 nM. Also, the Activity in series [2] was 26.1%. In addition, the inhibition at 10 µM in [4] was 15.3%.

In series [1], `c1cc(-c2n[nH]c(-c3ccncc3)n2)ccn1` registered an IC50 of 170 nM. Moreover, in [4], the inhibition at 10 µM worked out at 18.5%. Besides, the Activity in series [6] (dose 1 mg/kg) is on record as -6.8%.

In [1], `COc1ccc(-c2n[nH]c(-c3ccnc(C)c3)n2)cc1[N+](=O)[O-]` returned a 50% inhibitory concentration (IC50) of 17 nM. The Activity in series [2] was determined as 19.3%.

Turning to `Cc1cc(-c2n[nH]c(-c3ccnc(-c4ccccc4)c3)n2)ccn1`, in [1], the concentration for half-maximal inhibition (IC50) turned out to be 59 nM. The Activity in series [2] was 8%.

In [1], `CSc1cc(-c2nc(-c3ccnc(C)c3)n[nH]2)ccn1` yielded an IC50 of 170 nM. Also, the Activity in [2] is recorded as 19.2%.

`COCCOCCOc1ccc(-c2nc(-c3ccnc(C)c3)n[nH]2)cc1C#N` gave a concentration for half-maximal inhibition (IC50) in series [1] of 31 nM. The Activity in [2] amounted to 52%.

With `CC(C)COc1cc(-c2nc(-c3ccnc(C#N)c3)n[nH]2)ccn1`, the Activity in [2] is 1.9%.

In [1], `COc1ccc(-c2n[nH]c(-c3ccncc3)n2)cc1[N+](=O)[O-]` registered an IC50 of 3.3 nM. For the same compound, the Activity in series [2] stood at 19.6%.

`Oc1ncnc2[nH]ncc12` [ALLOPURINOL]: the figures for the Activity in series [2] and in [7] were -3.3% and 35.9%, respectively.

`Cc1cc(-c2nc(-c3ccc(OCC(C)C)nc3)n[nH]2)ccn1` gave an IC50 in series [1] of 170 nM. Further, in [2], the Activity is reported as 13%.

As to `N#Cc1cc(-c2n[nH]c(-c3ccnc(-c4ccccc4)c3)n2)ccn1`, the Activity in series [2] came out at 4.2%.

`c1ccc(-c2n[nH]c(-c3ccncc3)n2)nc1`: the inhibition at 10 µM stood at 20.3% in [4] and 31% in series [8].

Take `N#Cc1cc(-c2n[nH]c(-c3ccnc(C#N)c3)n2)ccn1`: in series [1], the IC50 was 18 nM. Besides, the Activity in series [2] is recorded as 32%.

For the compound `Fc1cc(-c2n[nH]c(-c3ccncc3)n2)ccn1`, in series [1], inhibition was half-maximal at 48 nM (IC50). Also, in [2], the Activity is listed as -0.2%. In series [4], the inhibition at 10 µM came out at 40.2%.

For the compound `CSc1cc(-c2nc(-c3ccnc(C#N)c3)n[nH]2)ccn1`, in series [2], the Activity is -3.7%.

Turning to `Cc1cc(-c2n[nH]c(-c3ccnc(Cl)c3)n2)ccn1`, in [1], half-maximal inhibition (IC50) required 89 nM. Besides, in series [2], the Activity was 32.9%. This compound gave a Cmax in series [5] of 4070 ng/mL.

The compound `Cc1cc(-c2nc(-c3ccncc3)n[nH]2)ccn1` gave a half-inhibitory concentration (IC50) in series [1] of 28 nM. For the same compound, in series [2], the Activity was -0.4%. For the same compound, the inhibition at 10 µM in series [4] amounted to 24.7%. In series [9], this compound came in with a Cmax of 1240 ng/mL.

`Brc1cc(-c2n[nH]c(-c3ccncc3)n2)ccn1`: in series [1], the IC50 came to 9.9 nM. Also, the Activity in series [2] was -6.2%.

In [1], `O=[N+]([O-])c1cc(-c2n[nH]c(-c3ccncc3)n2)ccc1Cl` gave an IC50 of 4.7 nM. Also, the Activity in [2] is given as 0.9%.

In [1], `Cc1cc(-c2n[nH]c(-c3ccnc(SCC(C)C)c3)n2)ccn1` gave an IC50 of 46 nM. In addition, in [2], the Activity is recorded as 4.5%.

On to `Cc1cc(-c2n[nH]c(-c3ccnc(OCC(C)C)c3)n2)ccn1`, for which the IC50 in series [1] is 63 nM. Besides, the Activity in [2] came to 2.3%. In series [5], this compound displayed a maximum concentration (Cmax) of 1440 ng/mL.

In the case of `N#Cc1cc(-c2n[nH]c(-c3ccncc3)n2)ccn1` [TOPIROXOSTAT], half-maximal inhibition in [1] (IC50) was put at 5.3 nM. Moreover, the Activity in [2] turned out to be 51.1%; in series [7], 59.9%. Besides, the inhibition at 10 µM in series [4] was 18.6%. In series [10], the half-life was 19.7 h. This compound also displayed a bioavailability in [11] of 69.6%.

`CC(C)COc1ccc(-c2n[nH]c(-c3ccncc3)n2)cc1[N+](=O)[O-]` yielded an IC50 in [1] of 3.7 nM. For the same compound, the Activity in [2] came to 33.7%.

For the compound `N#Cc1ccc(-c2n[nH]c(-c3ccncc3)n2)cn1`, in series [1], inhibition was half-maximal at 38 nM (IC50). In addition, the Activity in series [6] (dose 0.3 mg/kg, in the assay text read “at 0.3 mg/kg” for “at 1 mg/kg”) is listed as -4%.

Regarding `CC(C)COc1ccc(-c2n[nH]c(-c3ccnc(C#N)c3)n2)cn1`, inhibition in [1] was half-maximal at 590 nM (IC50). Further, the Activity in series [3] is on record as -6.1%.

`Cc1cc(-c2nc(-c3ccc(Cl)c([N+](=O)[O-])c3)n[nH]2)ccn1` gave an IC50 in series [1] of 30 nM. In addition, the Activity in [2] worked out at 19.8%.

`c1ccc(-c2cc(-c3n[nH]c(-c4ccncc4)n3)ccn2)cc1`: the IC50 in series [1] was determined as 6.8 nM. For the same compound, the Activity in series [2] is -0.4%.

In the case of `c1cncc(-c2n[nH]c(-c3ccncc3)n2)c1`, the IC50 in [1] is 130 nM. Further, the inhibition at 10 µM in series [4] came to 10.4%. The Activity in series [6] (dose 1 mg/kg) is given as -7.7%.

As for `N#Cc1cc(-c2n[nH]c(-c3ccnc(Cl)c3)n2)ccn1`, inhibition in series [1] was half-maximal at 39 nM (IC50). Moreover, the Activity in series [2] is reported as 33.6%. Also, in series [4], the inhibition at 10 µM was 3.6%. The same compound registered a peak concentration (Cmax) in series [5] of 5340 ng/mL.

Turning to `Cc1cc(-c2nc(-c3ccc(OCC(C)C)c(C#N)c3)n[nH]2)ccn1`, the IC50 in series [1] was 17 nM. The Activity in [2] worked out at 46%.

In turn, `CC(C)COc1ccc(-c2n[nH]c(-c3ccncc3)n2)cc1C#N` displayed a half-inhibitory concentration (IC50) in series [1] of 4.9 nM. In addition, in series [2], the Activity turned out to be 36.3%.

Compound `Cc1cc(-c2nc(-c3ccc(OCC(C)C)c([N+](=O)[O-])c3)n[nH]2)ccn1` had an IC50 in series [1] of 10 nM. Moreover, the Activity in [2] was 39.1%.
